Data from article PMC5645071 (Journal of controlled release : official journal of the …, 2015).

Columns and labels:
[1] = In vitro release study; assay type: physicochemical; settings: in 24 h, distilled water, 37 °C, 50 rpm
Procedure, shortened: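 Test formulation equivalent to 2 mg drug stirred in USP apparatus II with 200 ml distilled water, […], paddle 50 rpm. At set intervals, 1 ml aliquots were withdrawn, filtered and assayed by HPLC, with fresh medium replaced each time.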

[2] = tested on: Caco-2 monolayers; test: Caco-2 permeability study; assay type: in vitro ADME
[3] = Pharmacokinetics / bioavailability in dogs; assay type: in vivo
[4] = tested on: H1650 cancer stem cell xenograft tumor; assay type: in vivo; settings: 20 mg/kg oral gavage
[5] = tested on: H1650 cancer stem cell orthotopic lung tumor; assay type: in vivo; settings: 20 mg/kg oral gavage, 30 days treatment
[6] = tested on: Bcl-2; test: Western blot of tumor lysates: Bcl-2; assay type: in vivo, Nu/nu mice; settings: densitometry
Procedure, shortened: (§1)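 Nu/nu mice bearing H1650 cancer-stem-cell tumours got vehicle or test compound by oral gavage, solution or self-emulsified form, 20 mg/kg (solution every other day). Tumour nodules were lysed in RIPA pH 8.0 with protease inhibitor; 50 µg protein (BCA) on 10% SDS-PAGE, nitrocellulose, 5% milk/TBST block, antibodies 1:1000, HRP secondary. Signal normalised to β-actin; three replicates, mean ± SEM, one-way ANOVA with Tukey test.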

[7] = tested on: SOX2; test: Western blot of tumor lysates: SOX2; assay type: in vivo, Nu/nu mice
Procedure, shortened: as §1

[8] = tested on: Nanog; test: Western blot of tumor lysates: Nanog; assay type: in vivo, Nu/nu mice
[9] = tested on: NF-КB; test: Western blot of tumor lysates: NF-КB; assay type: in vivo, Nu/nu mice
Procedure, shortened: as §1

[10] = tested on: lung tumor tissue; test: Hematoxylin and eosin staining of lung tumor tissue; assay type: in vivo, Nu/nu mice
[11] = mouse, in vivo, cited from earlier work
[12] = tested on: CSCs; settings: cited from earlier work
[13] = tested on: CSCs; settings: cited from earlier work; remark: listed apart in the source
[14] = i.v. bolus 0.5 mg/kg, two-compartment model

Compound: 3, 3-Diindolylmethane-14 [DIM-14]
- drug release [1]: ~ 10%
- average Peff, A–B ([2]; Caco-2, donor pH 6.5, acceptor pH 7.4): approximately 0.26 ± 0.05 × 10^−6 cm/s
- average Peff, B–A ([2]; Caco-2, secretory direction): 0.41 ± 0.09 × 10^−6 cm/s
- Volume of distribution (Vd) ([3]; i.v. bolus 0.5 mg/kg): 0.321 L/kg
- Volume of distribution at steady state (Vdss) ([3]; i.v. bolus 0.5 mg/kg): 0.319 L/kg
- K10 (elimination from central compartment) [3, 14]: 0.003 L/h
- K21 (peripheral to central compartment) [3, 14]: 0.15 L/h
- absolute oral bioavailability ([3]; oral 3.33 mg/kg): < 10%
- decrease in average number of tumor nodules versus control [4]: 29%
- decrease in lung tumor volumes [4]: 29%
- decrease in lung tumor weights versus vehicle control [4]: 30%
- decrease in average number of tumor nodules versus control [5]: 22%
- decrease in lung tumor volumes [5]: 34%
- decrease in lung tumor weights versus vehicle control [5]: 24%
- reduction of β-actin relative Bcl-2 expression versus untreated control tumors [6]: 1.8 fold
- reduction of relative SOX2 expression versus untreated control [7]: 1.9 fold
- decrease of relative Nanog expression versus untreated control [8]: 2.4 fold
- expression of NF-КB [9]: significantly down regulated
- histological examination of lungs and tracheobronchial epithelium ([10]; all groups): no signs of inflammation or edema
- tumor microvessels (H & E histology) ([10]; treated tumors versus untreated mice): only occasional, isolated microvessels

Compound: COc1ccc(C(c2c[nH]c3ccccc23)c2c[nH]c3ccccc23)cc1 [DIM-5]
- Oral bioavaibility [11]: 39%

Compound: Oc1ccc(C(c2c[nH]c3ccccc23)c2c[nH]c3ccccc23)cc1 [DIM-8]
- time to reach Cmax (Tmax) ([11]; po): about 60 min
- Oral bioavaibility [11]: 6%

Compound: Clc1ccc(C(c2c[nH]c3ccccc23)c2c[nH]c3ccccc23)cc1 [DIM-12]
- Oral bioavaibility [11]: 42%

Compound: CN(C)C(=N)N=C(N)N [Metformin]
- concentrations at which it works against CSCs [12]: 100 to 300 µM

Compound: CC[C@@H](C(=O)[C@@H](C)[C@@H](O)[C@H](C)[C@@H]1O[C@@H]([C@@H](CC)C(=O)O)CC[C@@H]1C)[C@H]1O[C@]2(C=C[C@@H](O)[C@]3(CC[C@@](C)([C@H]4CC[C@](O)(CC)[C@H](C)O4)O3)O2)[C@H](C)C[C@@H]1C [salinomycin]
- reduction of the proportion of CSCs relative to paclitaxel [13]: more than 100 fold

Compound: Lucifer Yellow [reference compound]
- mean permeability of paracellular control ([2]; Caco-2): < 1.5e-07 cm/s
